According to ChEMBL document CHEMBL2016469, “Synthesis and evaluation of 1-(substituted)-3-prop-2-ynylureas as antiangiogenic agents” (Bioorg Med Chem Lett, 2012):
The source made the active and inactive calls. No cut-off for these calls is given here.

How the values were obtained:
[1] = system: K562; assay: Cytotoxicity against human K562 cells; format: functional, cell-based
[2] = system: MCF7; assay: Cytotoxicity against human MCF7 cells after 48 hrs by MTT assay; format: functional, cell-based; settings: MCF7, 48 h
[3] = system: HUVEC; assay: Cytotoxicity against HUVEC at 12.5 nM after 48 hrs by MTT assay; format: cell-based; settings: human, 0.0125 µM
[4] = system: A-431; assay: Cytotoxicity against human A431 cells over expressing EGFR after 48 hrs by MTT assay; format: functional, cell-based; settings: A-431, 48 h
[5] = system: HUVEC; assay: Angiogenic activity in HUVEC assessed as induction of tube formation at 12.5 nM after 24 hrs by hematoxylin staining analysis; format: functional, cell-based; settings: Homo sapiens
[6] = Cytotoxicity against human EAhy926 cells after 48 hrs by MTT assay; format: functional, cell-based; settings: EA.hy 926, 48 h
[7] = system: HUVEC; assay: Cytotoxicity against HUVEC after 48 hrs by MTT assay; format: cell-based; settings: Homo sapiens
How it was run: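 MTT assay. HeLa and MCF-7 were tested at 1 and 100 μM. HUVEC cytotoxicity was measured the same way as for HeLa and MCF-7, to define non-cytotoxic doses for the tube-formation work. IC50 values taken as means of three independent experiments.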

[8] = system: HeLa; assay: Cytotoxicity against human HeLa cells after 48 hrs by MTT assay; format: functional, cell-based
[9] = system: HUVEC; assay: Antiangiogenic activity in HUVEC assessed as suppression of tube formation at 6.25 uM after 24 hrs by hematoxylin staining analysis; format: functional; settings: Homo sapiens
[10] = system: HUVEC; assay: Ratio of IC50 for cytotoxicity in HUVEC to EC50 for antiangiogenic activity in HUVEC; format: functional, Homo sapiens
How it was run: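 Ratio of HUVEC cytotoxic IC50 (MTT) to antiangiogenic ED50 from the HUVEC tube-formation assay.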

[11] = target: Fibroblast growth factor receptor 1 (Homo sapiens) (UniProt P11362); assay: Inhibition of human recombinant FGFR1 expressed in insect cells using Ulight-CAGAGAIETDKEYYTVKD as substrate at 1 uM after 60 mins by fluorescence assay
Sequence of Fibroblast growth factor receptor 1 (Homo sapiens) (P11362 22-822 limits assumed): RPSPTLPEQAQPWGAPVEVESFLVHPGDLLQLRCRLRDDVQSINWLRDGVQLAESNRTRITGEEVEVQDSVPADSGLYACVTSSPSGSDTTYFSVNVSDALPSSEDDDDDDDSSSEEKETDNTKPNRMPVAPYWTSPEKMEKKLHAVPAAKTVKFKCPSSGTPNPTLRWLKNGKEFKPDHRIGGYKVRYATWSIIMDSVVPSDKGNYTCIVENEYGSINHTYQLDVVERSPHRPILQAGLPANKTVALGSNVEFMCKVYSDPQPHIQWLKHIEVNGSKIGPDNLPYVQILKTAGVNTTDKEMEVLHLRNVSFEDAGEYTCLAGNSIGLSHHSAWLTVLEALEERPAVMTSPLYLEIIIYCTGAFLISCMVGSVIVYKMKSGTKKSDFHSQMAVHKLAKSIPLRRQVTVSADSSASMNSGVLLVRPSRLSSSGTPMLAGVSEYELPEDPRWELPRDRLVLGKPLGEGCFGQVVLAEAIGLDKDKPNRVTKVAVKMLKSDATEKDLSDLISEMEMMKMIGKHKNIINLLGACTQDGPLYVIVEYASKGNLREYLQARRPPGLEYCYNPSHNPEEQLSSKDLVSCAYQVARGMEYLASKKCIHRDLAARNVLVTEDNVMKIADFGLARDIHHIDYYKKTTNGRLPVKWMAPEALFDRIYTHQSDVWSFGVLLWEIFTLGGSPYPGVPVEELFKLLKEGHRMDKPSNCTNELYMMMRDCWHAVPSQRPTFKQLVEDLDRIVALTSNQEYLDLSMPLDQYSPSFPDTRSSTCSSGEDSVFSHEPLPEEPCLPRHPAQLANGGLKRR
How it was run: (§1)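 In vitro kinase assay against FGFR1, PDGFRβ or VEGFR2 with test compound at 1 μM. Read-out is the level of phosphorylation of a tyrosine kinase-specific ligand peptide substrate.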

[12] = system: HUVEC; assay: Antiangiogenic activity in HUVEC assessed as suppression of tube formation after 24 hrs by hematoxylin staining analysis; format: functional, cell-based; settings: Homo sapiens
[13] = target: Vascular endothelial growth factor receptor 2 (Homo sapiens) (UniProt P35968); assay: Inhibition of human recombinant VEGFR2 expressed in insect cells using Ulight-CAGAGAIETDKEYYTVKD as substrate at 1 uM after 60 mins by fluorescence assay; how it was run: as §1
Sequence of Vascular endothelial growth factor receptor 2 (Homo sapiens) (P35968 whole entry): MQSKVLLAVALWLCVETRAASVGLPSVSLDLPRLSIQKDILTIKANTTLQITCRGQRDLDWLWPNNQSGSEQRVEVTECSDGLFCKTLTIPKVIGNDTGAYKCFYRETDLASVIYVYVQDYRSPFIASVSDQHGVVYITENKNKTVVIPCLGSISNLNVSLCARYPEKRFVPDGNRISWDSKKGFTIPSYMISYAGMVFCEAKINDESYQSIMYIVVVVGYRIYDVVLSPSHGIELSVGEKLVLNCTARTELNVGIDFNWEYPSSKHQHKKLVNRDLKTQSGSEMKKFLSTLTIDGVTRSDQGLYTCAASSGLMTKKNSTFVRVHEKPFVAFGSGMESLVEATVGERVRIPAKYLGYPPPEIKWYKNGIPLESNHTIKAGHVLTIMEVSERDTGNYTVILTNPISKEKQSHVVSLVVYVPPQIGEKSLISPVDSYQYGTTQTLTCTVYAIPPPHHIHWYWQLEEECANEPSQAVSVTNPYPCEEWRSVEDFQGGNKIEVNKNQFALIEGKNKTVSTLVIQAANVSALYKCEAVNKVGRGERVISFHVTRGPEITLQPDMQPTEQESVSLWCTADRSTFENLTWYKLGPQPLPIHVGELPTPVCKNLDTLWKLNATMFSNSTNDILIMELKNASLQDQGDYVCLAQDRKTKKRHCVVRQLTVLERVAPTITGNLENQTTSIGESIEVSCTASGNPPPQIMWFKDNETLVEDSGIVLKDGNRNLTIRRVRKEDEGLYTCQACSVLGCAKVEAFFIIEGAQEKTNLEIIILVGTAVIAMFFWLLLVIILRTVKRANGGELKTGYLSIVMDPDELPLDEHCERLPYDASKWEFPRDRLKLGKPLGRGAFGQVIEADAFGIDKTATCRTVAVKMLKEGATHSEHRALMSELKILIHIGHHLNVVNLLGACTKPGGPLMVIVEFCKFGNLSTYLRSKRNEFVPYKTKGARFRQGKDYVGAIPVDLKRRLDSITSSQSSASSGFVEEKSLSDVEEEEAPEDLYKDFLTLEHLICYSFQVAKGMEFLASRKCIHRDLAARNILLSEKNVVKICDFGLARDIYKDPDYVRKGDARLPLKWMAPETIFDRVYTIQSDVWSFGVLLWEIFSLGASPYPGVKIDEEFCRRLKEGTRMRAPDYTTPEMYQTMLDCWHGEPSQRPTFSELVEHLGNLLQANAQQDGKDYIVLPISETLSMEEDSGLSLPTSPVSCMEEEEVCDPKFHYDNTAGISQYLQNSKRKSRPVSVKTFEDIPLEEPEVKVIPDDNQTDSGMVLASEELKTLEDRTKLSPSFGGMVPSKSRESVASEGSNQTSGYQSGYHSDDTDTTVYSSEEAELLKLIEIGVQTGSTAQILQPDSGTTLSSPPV

[14] = target: Platelet-derived growth factor receptor beta (Homo sapiens) (UniProt P09619); assay: Inhibition of human recombinant PDGFR-beta expressed in insect cells using Ulight-Poly GAT[EAY(1:1:1)]n as substrate at 1 uM after 60 mins by fluorescence assay; how it was run: as §1
Sequence of Platelet-derived growth factor receptor beta (Homo sapiens) (P09619 whole entry): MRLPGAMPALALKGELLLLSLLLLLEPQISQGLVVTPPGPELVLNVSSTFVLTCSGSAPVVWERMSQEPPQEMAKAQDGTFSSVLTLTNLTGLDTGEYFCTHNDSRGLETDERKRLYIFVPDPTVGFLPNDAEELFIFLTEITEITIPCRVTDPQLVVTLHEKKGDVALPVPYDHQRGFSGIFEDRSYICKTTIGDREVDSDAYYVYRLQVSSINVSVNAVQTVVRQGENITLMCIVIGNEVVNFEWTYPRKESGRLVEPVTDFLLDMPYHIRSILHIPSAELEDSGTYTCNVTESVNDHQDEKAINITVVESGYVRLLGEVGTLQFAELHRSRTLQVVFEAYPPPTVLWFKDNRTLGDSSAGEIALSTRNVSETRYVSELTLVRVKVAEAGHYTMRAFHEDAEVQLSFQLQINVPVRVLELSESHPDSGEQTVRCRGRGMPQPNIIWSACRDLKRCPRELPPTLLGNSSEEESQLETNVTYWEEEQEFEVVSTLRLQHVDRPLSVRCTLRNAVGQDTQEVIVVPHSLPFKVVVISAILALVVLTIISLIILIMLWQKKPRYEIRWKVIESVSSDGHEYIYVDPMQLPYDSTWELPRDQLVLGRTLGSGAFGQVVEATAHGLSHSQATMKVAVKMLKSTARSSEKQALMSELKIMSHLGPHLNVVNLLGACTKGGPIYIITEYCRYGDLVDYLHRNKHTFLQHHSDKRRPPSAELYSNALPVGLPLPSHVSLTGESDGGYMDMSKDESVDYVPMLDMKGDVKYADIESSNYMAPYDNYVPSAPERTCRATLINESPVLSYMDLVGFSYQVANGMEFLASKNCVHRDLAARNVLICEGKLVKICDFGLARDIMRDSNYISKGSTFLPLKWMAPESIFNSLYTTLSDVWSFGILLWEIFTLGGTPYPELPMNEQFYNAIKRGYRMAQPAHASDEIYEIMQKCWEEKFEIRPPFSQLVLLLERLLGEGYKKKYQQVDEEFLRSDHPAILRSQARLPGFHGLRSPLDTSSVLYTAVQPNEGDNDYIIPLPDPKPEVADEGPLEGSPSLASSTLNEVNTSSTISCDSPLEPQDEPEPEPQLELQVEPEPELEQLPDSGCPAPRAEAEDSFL

[15] = system: HeLa; assay: Cytotoxicity against human HeLa cells at 100 uM after 48 hrs by MTT assay; format: functional; settings: read-out: GI
How it was run: (§2)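 MTT cytotoxicity screen against HeLa or MCF-7 cells at a single test concentration of 100 μM (screen also included 1 μM).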

[16] = system: HUVEC; assay: Antiangiogenic activity in HUVEC assessed as suppression of tube formation at 25 nM after 24 hrs by hematoxylin staining analysis; format: functional; settings: Homo sapiens
[17] = system: MCF7; assay: Cytotoxicity against human MCF7 cells at 100 uM after 48 hrs by MTT assay; format: functional; settings: MCF7, 48 h, read-out: GI; how it was run: as §2
[18] = system: MDA-MB-231; assay: Cytotoxicity against human MDA-MB-231 cells; format: functional, cell-based
[19] = Homo sapiens, HeLa, 48 h, read-out: IC50

SMILES | IC50 [2] [µM] | IC50 [4] [µM] | IC50 [6] [µM] | IC50 [7] [µM] | IC50 [8, 19] [µM] | also measured
COc1ccc(N(C(=O)N(C)C)c2nnc(-c3ccccc3)s2)cc1OC |  |  |  |  |  | IC50 [1]: 3 µM
C#CCNC(=O)Nc1cccc(CNCc2ccccc2)c1 | 343 | 0.318 | 192 | 50 |  | Activity [3]: Non-toxic; Activity [5]: Active; IC50 ([8]; hela): Not Active
C#CCNC(=O)Nc1cccc(COc2ccc(C(=O)OC)cc2)c1 | 74.9 | 0.215 | 78.2 | 100 | 12.3 | inhibition at 6.25 µM [9]: 46.5%; Ratio [10]: 6; inhibition [11]: inactive; EC50 [12]: 17.5 µM; inhibition [13]: inactive
C#CCNC(=O)Nc1cccc(CNCc2ccc(OC)cc2)c1 | 195 |  |  |  | 392 | 
COc1cccc2c1C(=O)c1c(O)c3c(c(O)c1C2=O)C[C@@](O)(C(=O)CO)C[C@@H]3O[C@H]1C[C@H](N)[C@H](O)[C@H](C)O1 [DOXORUBICIN] |  |  |  |  | 0.19 | 
C#Cc1cccc(Nc2ncnc3cc(OCCOC)c(OCCOC)cc23)c1 [ERLOTINIB] |  | 0.055 |  |  |  | 
C#CCNC(=O)Nc1cccc(CNCc2ccc(OC(F)(F)F)cc2)c1 | 283 |  |  |  | 339 | 
C#CCNC(=O)Nc1cccc(CCl)c1 | 1.48 | 0.036 | 10.5 | 20 | 1.55 | inhibition [14]: Active; inhibition of growth at 100 µM [15]: 86.9%; Ratio [10]: 77; inhibition [11]: inactive; inhibition at 0.025 µM [16]: 21.2%; EC50 [12]: 0.26 µM; inhibition of growth at 100 µM [17]: 85.2%; inhibition [13]: inactive
C#CCNC(=O)Nc1cccc(CNCc2ccc(C)cc2)c1 | 49.9 |  |  |  | 329 | 
CNC(=O)c1cc(Oc2ccc(NC(=O)Nc3ccc(Cl)c(C(F)(F)F)c3)cc2)ccn1 [SORAFENIB] |  |  |  |  |  | IC50 [18]: 2.5 µM
